In ChEMBL document CHEMBL3425469, “Discovery of imidazo[2,1-b]thiazole HCV NS4B inhibitors exhibiting synergistic effect with other direct-acting antiviral agents” (J Med Chem, 2015) one finds CC50, EC50 and inhibition data, which are given here for 23 molecules.

A word on the CC50: it is the concentration giving 50% cytotoxicity. In general, EC50 refers to the midpoint of the concentration-response curve. A high value points to a need for much substance. In general, inhibition refers to the percentage by which the read-out fell short of the control. A low value points to a weak effect.

Data set [1] in a line: Cytotoxicity against human HuH7 cells assessed as cell proliferation by cell titer assay. It counts as cell-based, Huh-7. In short, it runs like this: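 Huh-7 cells carrying GT1b Con1 bicistronic replicon seeded at 8000 cells/well; compound added at 0.5% DMSO final, 37°C for 72 h. Proliferation read with CellTiter-Fluor reagent per manufacturer; CC50 fitted from concentration-response, average of at least two independent determinations.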

Data set [2] concerns Hepatitis C virus. Nature of the data set: Antiviral activity against Hepatitis C virus genotype 1b Con1 infected in human HuH7 cells after 72 hrs by luciferase assay. It counts as functional, cell-based, Hepacivirus hominis. The conditions noted are these: genotype 1b Con 1, Huh-7, 72 h. In short, it runs like this:
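Huh-7 cells stably carrying a genotype 1b Con1 bicistronic luciferase replicon, seeded at 8000 cells/well. Compounds were added at 0.5% DMSO final and incubated at 37°C for 72 h. Read-out was Bright-Glo luciferase, with cell proliferation measured by CellTiter-Fluor. EC50 is the mean of at least two independent runs. Some values are given as percent inhibition at 10 µM.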

In data set [3] the test system is Hepatitis C virus. Nature of the data set: Antiviral activity against Hepatitis C virus genotype 1b Con 1 infected in human HuH7 cells at 10 uM after 72 hrs by luciferase assay. Type of data set: functional, Hepacivirus hominis. The conditions noted are these: genotype 1b Con 1, Huh-7, 72 h. The essentials:
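Huh-7 cells carrying a GT1b Con1 bicistronic luciferase replicon, 8000 cells/well. Compound tested at 10 µM in 0.5% DMSO final, 37°C for 72 h. Replicon signal read as luciferase (Bright-Glo) and reported as percentage inhibition at 10 µM. Cell proliferation measured in parallel with CellTiter-Fluor. Values are the average of at least two independent determinations.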

Data set [4] has as its system Hepatitis C virus. The data set is described as follows: Antiviral activity against Hepatitis C virus genotype 1b harboring A156T NS3/4A mutation transfected in human HuH7 cells after 72 hrs by luciferase assay. It counts as functional, cell-based, Hepacivirus hominis. The following applies: Huh-7, 72 h. The essentials:
(§1)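 Huh-7 cells were transiently electroporated with genotype 1b replicon RNA carrying the specified mutation and plated at 10000 cells/well. Compounds were added at 0.5% DMSO final for 72 h at 37°C. Read-out was Bright-Glo luciferase. EC50 is the mean of two independent runs within 2-fold of each other. A reference drug EC50 was measured alongside each mutant replicon to validate it.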

Data set [5] has as its system Hepatitis C virus. The data set is described as follows: Antiviral activity against Hepatitis C virus genotype 1b harboring H3R NS4B mutation transfected in human HuH7 cells after 72 hrs by luciferase assay. It counts as functional, cell-based, Hepacivirus hominis. The conditions noted are these: Huh-7, 72 h. The essentials: as §1
For data set [6], the system named is Hepatitis C virus. The data set is described as follows: Antiviral activity against Hepatitis C virus genotype 1b harboring Q26R mutation transfected in human HuH7 cells after 72 hrs by luciferase assay. It counts as functional, cell-based, Hepacivirus hominis. The following applies: Huh-7, 72 h. The essentials: as §1
Data set [7] relates to Hepatitis C virus. The data set is described as follows: Antiviral activity against Hepatitis C virus genotype 1b harboring H94R mutation transfected in human HuH7 cells after 72 hrs by luciferase assay. The following applies: Huh-7, 72 h. Type of data set: functional, cell-based, Hepacivirus hominis. In short, it runs like this:
as §1

Data set [8] concerns Hepatitis C virus. Nature of the data set: Antiviral activity against Hepatitis C virus genotype 1b harboring F98C mutation transfected in human HuH7 cells after 72 hrs by luciferase assay. The following applies: Huh-7, 72 h. It counts as functional, cell-based, Hepacivirus hominis. In short, it runs like this: as §1
Data set [9] relates to Hepatitis C virus. Nature of the data set: Antiviral activity against Hepatitis C virus genotype 1b harboring V105M mutation transfected in human HuH7 cells after 72 hrs by luciferase assay. It counts as functional, cell-based, Hepacivirus hominis. The conditions noted are these: Huh-7, 72 h. In short, it runs like this:
as §1

In data set [10] the test system is Hepatitis C virus. The data set is described as follows: Antiviral activity against Hepatitis C virus genotype 1b harboring Y93H NS5A mutation transfected in human HuH7 cells after 72 hrs by luciferase assay. The following applies: Huh-7, 72 h. It counts as functional, cell-based, Hepacivirus hominis. In short, it runs like this:
as §1

For data set [11], the system named is Hepatitis C virus. Nature of the data set: Antiviral activity against Hepatitis C virus genotype 1b harboring S282T NS5B (active site) mutation transfected in human HuH7 cells after 72 hrs by luciferase assay. It counts as functional, cell-based, Hepacivirus hominis. The following applies: Huh-7, 72 h. In short, it runs like this:
as §1

Data set [12] concerns Hepatitis C virus. Nature of the data set: Antiviral activity against Hepatitis C virus genotype 1b harboring M423I NS5B (thumb 2) mutation transfected in human HuH7 cells after 72 hrs by luciferase assay. It counts as functional, cell-based, Hepacivirus hominis. The following applies: Huh-7, 72 h. In short, it runs like this:
as §1

Data set [13] deals with Hepatitis C virus. The data set is described as follows: Antiviral activity against Hepatitis C virus genotype 1b harboring P495A NS5B (thumb 1) mutation transfected in human HuH7 cells after 72 hrs by luciferase assay. Type of data set: functional, cell-based, Hepacivirus hominis. The following applies: Huh-7, 72 h. The essentials:
as §1

For data set [14], the system named is Hepatitis C virus. The data set is described as follows: Antiviral activity against Hepatitis C virus genotype 1b harboring Y448H NS5B (palm) mutation transfected in human HuH7 cells after 72 hrs by luciferase assay. It counts as functional, cell-based, Hepacivirus hominis. The conditions noted are these: Huh-7, 72 h. In short, it runs like this: as §1

With `O=C(c1nc2sc3cc(Br)ccc3n2c1Cl)N1CCN(C2CCCC2)C(=O)C1`, the 50% cytotoxic concentration (CC50) in [1] was more than 10000 nM. This molecule returned an EC50 in the data set on Hepatitis C virus [2] of 1790 nM.

In the case of `O=C(c1nc2sccn2c1Cl)N1CCN(C2CCCC2)C(=O)C1`, in data set [1], the CC50 is more than 10000 nM. This molecule also displayed an EC50 with Hepatitis C virus [2] of more than 10000 nM.

As to `Cc1cn2c(Cl)c(C(=O)N3CCN(C4CCCC4)C(=O)C3)nc2s1`, the cytotoxic concentration (CC50) in data set [1] is more than 10000 nM. In the data set with Hepatitis C virus [3], this molecule displayed an inhibition at 10 µM of 46%.

`CC(C)c1cn2c(Cl)c(C(=O)N3CCN(C4CCCC4)C(=O)C3)nc2s1`: the CC50 in data set [1] is more than 10000 nM. For the same molecule, the half-maximal effective concentration (EC50) in the data set with Hepatitis C virus [2] turned out to be 1320 nM.

Consider `Cc1c(C(C)C)sc2nc(C(=O)N3CCN(C4CCCC4)C(=O)C3)c(Cl)n12`, for which, in data set [1], the CC50 was more than 10000 nM. Also, the inhibition at 10 µM with Hepatitis C virus [3] amounted to 50%.

`Cc1csc2nc(C(=O)N3CCN(C4CCCC4)C(=O)C3)c(Cl)n12`: in data set [1], the CC50 is more than 10000 nM. In addition, the inhibition at 10 µM in the data set with Hepatitis C virus [3] is 53%.

Regarding `CC(C)Cc1csc2nc(C(=O)N3CCN(C4CCCC4)C(=O)C3)c(Cl)n12`, the CC50 in [1] is more than 10000 nM. The molecule also registered an EC50 in the data set with Hepatitis C virus [2] of 740 nM.

As to `O=C(c1nc2sc(Cl)c(C3CC3)n2c1Cl)N1CCN(C2CCCC2)C(=O)C1`, the half-maximal cytotoxic concentration (CC50) in data set [1] is more than 10000 nM. In the data set on Hepatitis C virus [2], this molecule gave an EC50 of 8600 nM.

Take `CC(C)Cc1c(Cl)sc2nc(C(=O)N3CCN(C4CCCC4)C(=O)C3)c(Cl)n12`: the cytotoxic concentration (CC50) in [1] was more than 10000 nM. For the same molecule, in the data set with Hepatitis C virus [2], the EC50 was determined as 6700 nM.

Regarding `O=C(c1nc2scc(C3CC3)n2c1Cl)N1CCN([C@H]2CC[C@H](O)CC2)C(=O)C1`, the cytotoxic concentration (CC50) in data set [1] is more than 10000 nM. Besides, in the data set with Hepatitis C virus [2], the half-maximal effective concentration (EC50) is 890 nM.

Take `O=C(c1nc2scc(C3CC3)n2c1Cl)N1CCN(C2CC=CC2)C(=O)C1`: the CC50 in data set [1] is more than 10000 nM. Besides, the midpoint of the response in the data set on Hepatitis C virus [2], the EC50, lay at 79 nM.

As for `O=C(c1nc2sc3c(n2c1Cl)CCC3)N1CCN(C2CCCC2)C(=O)C1`, in data set [1], the CC50 was more than 10000 nM. For the same molecule, in the data set with Hepatitis C virus [2], the EC50 was determined as 130 nM.

`O=C(c1nc2sc3c(n2c1Cl)CCCC3)N1CCN(C2CCCC2)C(=O)C1`: the CC50 in data set [1] is more than 10000 nM. This molecule returned an EC50 with Hepatitis C virus [2] of 190 nM.

Turning to `O=C(c1nc2sc3c(n2c1Cl)CCCCC3)N1CCN(C2CCCC2)C(=O)C1`, the CC50 in data set [1] was more than 10000 nM. In the data set on Hepatitis C virus [2], the concentration giving a half-maximal response (EC50) is 940 nM.

As to `CC1CCc2c(sc3nc(C(=O)N4CCN(C5CCCC5)C(=O)C4)c(Cl)n23)C1` (configuration not stated), the CC50 in [1] is more than 10000 nM. Besides, in the data set on Hepatitis C virus [2], the EC50 worked out at 260 nM.

For `CC1(C)CCc2c(sc3nc(C(=O)N4CCN(C5CCCC5)C(=O)C4)c(Cl)n23)C1`, the cytotoxic concentration (CC50) in [1] was more than 10000 nM. In the data set with Hepatitis C virus [2], this molecule gave a 50% effective concentration (EC50) of 1120 nM.

As to `O=C1CCCc2c1sc1nc(C(=O)N3CCN(C4CCCC4)C(=O)C3)c(Cl)n21`, the cytotoxic concentration (CC50) in [1] is more than 10000 nM. In the data set on Hepatitis C virus [2], this molecule registered an EC50 of more than 10000 nM.

On to `O=C(c1nc2sc3ccccc3n2c1Cl)N1CCN(C2CCCC2)C(=O)C1`, for which the cytotoxic concentration (CC50) in data set [1] is more than 10000 nM. In the data set on Hepatitis C virus [2], this molecule yielded an EC50 of 92 nM.

`COc1ccc2c(c1)sc1nc(C(=O)N3CCN(C4CCCC4)C(=O)C3)c(Cl)n12`: the CC50 in data set [1] was more than 10000 nM. In the data set with Hepatitis C virus [2], this molecule displayed an EC50 of 8630 nM.

Regarding `O=C(c1nc2sc3cc(Cl)ccc3n2c1Cl)N1CCN(C2CCCC2)C(=O)C1`, the CC50 in [1] was more than 10000 nM. In addition, the EC50 in the data set with Hepatitis C virus [2] is 1850 nM.

As for `Cc1ccc2c(c1)sc1nc(C(=O)N3CCN(C4CCCC4)C(=O)C3)c(Cl)n12`, the half-maximal cytotoxic concentration (CC50) in data set [1] was more than 10000 nM. The molecule also came in with an EC50 in the data set with Hepatitis C virus [2] of 300 nM.

For `O=C(c1nc2sc3ccccc3n2c1Cl)N1CCN([C@H]2CC[C@H](O)CC2)C(=O)C1`, in data set [1], the CC50 was more than 10000 nM. In the data set on Hepatitis C virus [2], this molecule had an EC50 of 330 nM.

On to `O=C(c1nc2sc3ccccc3n2c1Cl)N1CCN(C2CC=CC2)C(=O)C1`, for which the CC50 in data set [1] was more than 10000 nM. In addition, the EC50 worked out at 31 nM in the data set on Hepatitis C virus [2]; 77 nM in the data set on Hepatitis C virus [4]; 4850 nM in the data set on Hepatitis C virus [5]; 4960 nM in the data set on Hepatitis C virus [6]; 6400 nM with Hepatitis C virus [7]; 3270 nM in the data set on Hepatitis C virus [8]. The EC50 was determined as 12500 nM in the data set with Hepatitis C virus [9]; 19 nM in the data set on Hepatitis C virus [10]; 25 nM in the data set on Hepatitis C virus [11]; 32 nM in the data set on Hepatitis C virus [12]; 22 nM in the data set with Hepatitis C virus [13]; 33 nM in the data set with Hepatitis C virus [14].
